Source: publication PMC3967199 (Scientific Reports, 2014)
Like-named read-outs stand apart in the source and are kept apart here.

Tests used:
[1] = system: MCF7 cells; assay: Peptide-SAQdot605 binding, fluorescence microscopy; format: cell-based
[2] = system: H1299 and H460 xenografts; format: in vivo, NOD/SCID mice
[3] = system: human NSCLC tumor samples; assay: Tumor microarray binding of Peptide-SAQdot 605; conditions: of 59 human NSCLC tumor samples; 10 nM Peptide-SAQdot 605, 30 minutes
Method in brief: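 Commercial paraffin lung cancer tissue microarray; dewaxed, antigen retrieval in 10 mM citrate pH 6.0 at 65°C for 10 min, blocked in PBS + 2.5% BSA. Stained with peptide conjugated 1:1 to streptavidin-Qdot605 in 50% PBS/50% RPMI with 2.5% bovine serum. Washed, DAPI-mounted, three areas imaged per sample. Red Qdot signal compared against green-channel autofluorescence; scored by five independent scientists.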

Row | Samples scored positive for peptide binding [3] [%] | Sequence | Binding of peptide-SAQdot605 [1] | H460 tumor/H1299 tumor ([2]; animal shown, 24 h) [fold] | H460 tumor/lung ([2]; animal shown, 24 h) [fold] | H460/lung ([2]; average of mice (± SEM in text), i.v., ex vivo, 24 h) | H460 tumor/H1299 tumor ([2]; average of mice, i.v., ex vivo, 24 h) | Tumor specificity in vivo ([2]; acetylated peptide) | Tumor uptake of non-acetylated peptide ([2]; free amino-terminus, before acetylation)
1 | – | EAMNSAEQSAAVVQWEKRRI [Peptide H460.1] | specific binding | 8 | 15 | 14 ± 6.5 | 27 | – | –
2 | 24 | FHAVPQSFYTAP [HCC15.2] | – | – | – | – | – | accumulates in both H1299 and H460 tumors | No tumor uptake
